Compound activity deposited in PubChem by several laboratories.
An excerpt weighted towards active compounds, which were near 2.9% of everything screened.
Tn6 DDE FP = inhibitors of Tn6 peptide binding to fibrin DD(E), primary screen, biochemical, fluorescence polarization, human fibrin, Tn6 probe. Fibrinogen beta chain (Homo sapiens), P02675. Fibrin DD(E) TRITC-Tn6 fluorescence polarization displacement. inhibition, % at 8.3 µM. hit rate 0.21% among 370,000. AID 720509, 2013;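 active = inhibition above a per-campaign cutoff: mean of compounds within control limits plus 3 SD, cut at about 15% in these data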
CRFBP-R2 agonist = agonists of CRF-BP/CRF-R2 complex, primary screen, cell-based, HEK293, calcium dye fluorescence, uHTS | AID 588473, 2011 | activation, % at 13.2 µM | calcium dye fluorescence (FLIPR); percent of saturating CRF peptide response | CRF-binding protein / CRF receptor 2 complex (human) | hit rate 0.46% among 350,000;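 active = activation of at least 50%, plus an integration ratio under a set limit after plate pattern correction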
proKLK7 act = proKLK7 zymogen activators, primary screen, biochemical, fluorescence intensity | Kallikrein-7 (Homo sapiens), P49862 | purified proKLK7, EDANS-DABCYL substrate fluorescence; 100% is mature enzyme control, 0% vehicle | activation, % at 7 µM | hit rate 0.9% among 370,000;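 active = activation above the mean of all tested compounds plus 3 SD, computed per campaign excluding outliers beyond control limits, cut at about 13% in these data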
CendR NRP1 mod = modulators of CendR peptide binding to NRP-1, primary screen, biochemical, fluorescence polarization, uHTS | FAM-RPARPAR peptide binding to NRP-1 | inhibition, % at 25 µM | hit rate 0.85% among 360,000;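 active = inhibition or corrected inhibition above about 18%, plus a signal ratio from 0.5 to 1.5, limit read from the data, passing the limit was not always enough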
Target sequence (O14786 whole entry, looked up): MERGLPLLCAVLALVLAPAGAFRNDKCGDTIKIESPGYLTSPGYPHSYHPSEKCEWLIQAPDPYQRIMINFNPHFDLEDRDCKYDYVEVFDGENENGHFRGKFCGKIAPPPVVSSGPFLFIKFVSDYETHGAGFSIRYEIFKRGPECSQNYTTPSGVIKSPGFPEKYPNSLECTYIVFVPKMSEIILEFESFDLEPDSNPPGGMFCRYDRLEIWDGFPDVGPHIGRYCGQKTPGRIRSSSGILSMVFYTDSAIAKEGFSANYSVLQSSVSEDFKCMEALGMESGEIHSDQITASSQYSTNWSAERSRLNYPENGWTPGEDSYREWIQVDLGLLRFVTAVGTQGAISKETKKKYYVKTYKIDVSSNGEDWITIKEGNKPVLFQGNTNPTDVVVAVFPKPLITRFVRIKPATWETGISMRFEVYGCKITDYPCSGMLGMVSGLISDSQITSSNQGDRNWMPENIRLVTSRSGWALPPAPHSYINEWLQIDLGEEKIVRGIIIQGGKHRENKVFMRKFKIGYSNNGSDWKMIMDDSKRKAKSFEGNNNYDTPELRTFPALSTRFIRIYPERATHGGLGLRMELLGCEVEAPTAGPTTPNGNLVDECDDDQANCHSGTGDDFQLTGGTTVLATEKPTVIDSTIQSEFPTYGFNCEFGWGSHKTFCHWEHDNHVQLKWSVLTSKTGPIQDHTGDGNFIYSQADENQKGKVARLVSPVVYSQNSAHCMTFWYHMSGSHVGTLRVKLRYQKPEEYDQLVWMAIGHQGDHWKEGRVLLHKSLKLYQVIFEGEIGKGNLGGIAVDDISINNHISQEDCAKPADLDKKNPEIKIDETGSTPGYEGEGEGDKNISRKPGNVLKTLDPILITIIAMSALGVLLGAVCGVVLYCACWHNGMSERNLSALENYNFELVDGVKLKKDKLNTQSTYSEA
DDE Tn7 FP inh = inhibitors of Tn7 peptide binding to fibrin DD(E), primary screen, biochemical, fluorescence polarization, human fibrin, Tn7 probe | FP displacement of FITC-Tn7 peptide from fibrin DD(E); 0% = median of compound wells per plate | AID 720508, 2013 | Fibrinogen beta chain (Homo sapiens), P02675 | hit rate 0.13% among 370,000 | inhibition, % at 8.3 µM;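 active = inhibition above the mean of compounds falling within the control limits plus 3 SD of them, cut at about 14% in these data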
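Test system – human fibrin DD(E) · Times – 10 min preincubation, 3 h with tracer, room temperature · Detection – fluorescence polarization of the labelled Tn7 tracer · Measure – percent inhibition normalized to high-control wells · Benchmarks – high control wells with 10 µM unlabelled Aha-Tn7 peptide (full inhibition) · Repeats – singlicate testing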
CRFBP-R2 block = antagonists of CRF-BP/CRF-R2 complex, primary screen, cell-based, HEK293, calcium dye fluorescence, uHTS. CRF-induced calcium fluorescence. inhibition, % at 11.8 µM. hit rate 0.59% among 350,000. AID 588475, 2011;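 active = inhibition of the ligand-induced calcium signal above about 50% at the single tested concentration, limit read from the data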
Large screens that a line does not name were inactive.

CCCCNC(=O)c1sc(=S)n2c1[nH]c(=O)c1ccccc12	CRFBP-R2 agonist 50, CRFBP-R2 block 55
Clc1ccccc1OCc1nc(-c2ccc(Br)o2)no1	none
CCOc1cc(C(=S)N2CCOCC2)ccc1OS(=O)(=O)c1ccc(NC(C)=O)cc1	none
Cn1cccc1Cc1nnc(SCC(=O)N2CCN(c3ccccc3)CC2)n1-c1ccc(F)cc1	CRFBP-R2 block 51.5
Cc1ccccc1CN1C(=O)CS/C1=N/N=C/c1ccco1	CendR NRP1 mod 29.0
Cc1cc(S(=O)(=O)NCC(c2ccc3c(c2)OCO3)N2CCOCC2)ccc1F (stereo not drawn)	CendR NRP1 mod 24.1
COc1ccccc1NC(=O)OC1CCC12CCCCC2 (stereo not drawn)	none (no result: CRFBP-R2 agonist, CendR NRP1 mod, CRFBP-R2 block)
CNC(=O)c1c(NC(=O)c2ccc(S(=O)(=O)N3CCCc4ccccc43)cc2)sc2c1CCN(C)C2	CRFBP-R2 agonist 158.6
COc1ccc(CNS(=O)(=O)NCc2ccccc2)cc1OC	CRFBP-R2 agonist 274
CC(=O)N1c2cc(S(=O)(=O)N3CCN(c4ccccc4F)CC3)c(Br)cc2CC1C (stereo not drawn)	none (no result: CRFBP-R2 agonist, CendR NRP1 mod, CRFBP-R2 block)
CCOC(=O)Cn1cc(CN2CCS(=O)(=O)N(Cc3ccc(Cl)cc3)C(C(=O)OC)C2)nn1 (stereo not drawn)	none (no result: CRFBP-R2 agonist, CendR NRP1 mod, CRFBP-R2 block)
Cc1cc(O)c(C2=Nc3ccccc3SC(c3ccc(Cl)cc3)C2)c(=O)o1 (stereo not drawn)	CRFBP-R2 block 84
CC1(OC(=O)CCc2ccccc2)C(=O)C=C2C=C3CCCN3C=C2C1=O (stereo not drawn)	CendR NRP1 mod 48.0
C=CCN(CC#CC(=C)C)Cc1ccc(OC)cc1OC	none (no result: CRFBP-R2 agonist, CendR NRP1 mod, CRFBP-R2 block)
CCCN1CCc2c(sc(NC(=O)c3ccc(S(=O)(=O)N4CCN(C(=O)OCC)CC4)cc3)c2C(N)=O)C1	CRFBP-R2 agonist 108.3
COC(=O)CN1C(=O)Nc2ccc(Br)cc2C1c1ccccc1 (stereo not drawn)	none
COC(=O)[C@]12C[C@H](CC(=O)NCc3cccs3)C(=O)N(CCC3=CCCCC3)C1=C[C@H](C(C)C)O[C@@H]2C1CC1	none (no result: CRFBP-R2 agonist, CendR NRP1 mod, CRFBP-R2 block)
COc1ccc(CNC(=O)C[C@H]2C[C@H](C(=O)N3CCCCC3)[C@@]3(C)c4[nH]c5cc(CCC(=O)N(C)C)ccc5c4CCN3C2=O)cc1OC	Tn6 DDE FP 16
O=C(CCNS(=O)(=O)c1ccc(Br)cc1)NCCc1ccc(Cl)cc1	CendR NRP1 mod 26.6
COC(=O)[C@]12C=CCN1[C@@H](c1ccc(OC)c(OC)c1)c1c(c3ccccc3n1S(=O)(=O)c1ccc(C)cc1)C2	none (no result: CRFBP-R2 agonist, CendR NRP1 mod, CRFBP-R2 block)
O=C(C[n+]1cc(-c2ccc(F)cc2)n2c1CCC2)Nc1nc(-c2ccccc2)cs1	none
O=C(CCn1c2c(c3ccccc31)CCCC2)NNC(=O)c1ccccc1C(=O)O	CRFBP-R2 agonist 55.5 (no result: Tn6 DDE FP, proKLK7 act, DDE Tn7 FP inh)
O=C(NCCNS(=O)(=O)c1ccc(C(F)(F)F)cc1)N1CCOCC1	none
O=C(O)c1ccc(Cl)c(NC(=S)NC(=O)c2cccc(COc3ccccc3)c2)c1	CRFBP-R2 block 52
COc1ccc(-n2c(COc3ccccc3)nnc2SCC(=O)Nc2ccccc2-c2ccccc2)cc1	none (no result: CRFBP-R2 agonist, CendR NRP1 mod, CRFBP-R2 block)
CCn1c(SCC(=O)N2CCN(c3ccc(Cl)cc3)CC2)nc2ccccc2c1=O	none
COc1ccc(NC(=O)CSc2nnc(N)s2)c([N+](=O)[O-])c1	CRFBP-R2 block 65.0
CN1CCc2c(sc(NC(=O)c3ccc(S(=O)(=O)N4CCCCCC4)cc3)c2C(N)=O)C1	CRFBP-R2 agonist 126.7 (no result: Tn6 DDE FP, proKLK7 act, DDE Tn7 FP inh)
O=C1COc2ccc(S(=O)(=O)NCc3ccc(Cl)cc3)cc2N1	none
O=C(CN1CCN(C/C=C/c2ccccc2)CC1)NCc1ccccc1	none
O=C(O)CC(C(=O)O)N1C(=O)/C(=C/c2ccc(-c3nc4ccccc4s3)o2)SC1=S (stereo not drawn)	CRFBP-R2 block 53.4
C/C(=N\NC(=O)c1cc(O)ccc1O)c1cccc(NC(=O)c2cccc(Cl)c2)c1	CendR NRP1 mod 23.1
N#Cc1ccc(Nc2nc(-c3ccccc3)cs2)cc1	none (no result: CRFBP-R2 agonist, CRFBP-R2 block)
C[C@H]1CN[C@H](CCO)/C1=C\c1ccccc1	none
Cc1cc(N2CCN(S(=O)(=O)c3ccc(Cl)c(Cl)c3)CC2)c2ccccc2n1	none
COCCN1C(=O)/C(=C/c2ccc(N3CCCC3)cc2)SC1=S	CRFBP-R2 agonist 265.1
NC(=O)c1c(N)[nH]c(C(=O)c2ccccc2)c1-c1ccccc1C(F)(F)F	none (no result: CRFBP-R2 agonist, proKLK7 act, CendR NRP1 mod, CRFBP-R2 block)
O=C(N[C@@H](Cc1cccnc1)C(=O)N1CCC[C@H]1C(=O)NCCc1ccccc1Cl)c1ccccc1	none (no result: CRFBP-R2 agonist, CendR NRP1 mod, CRFBP-R2 block)
COC(=O)c1ccc(N/C=C\C(=O)c2ccc3c(c2)OCO3)cc1	CendR NRP1 mod 22
CCC(C)c1ccc(NC(=S)Nc2ccc(OC)cc2)cc1 (stereo not drawn)	CRFBP-R2 block 133
O=C(NCCc1ccc(F)cc1)c1cc2ccccn2n1	none (no result: CRFBP-R2 agonist, CendR NRP1 mod, CRFBP-R2 block)
Nn1c(SCC(=O)N2c3ccccc3Sc3ccc(Cl)cc32)nnc1-c1n[nH]c2c1CCC2	none (no result: CRFBP-R2 agonist, CendR NRP1 mod, CRFBP-R2 block)
O=C(NNC(=O)c1oc2ccccc2c1-n1cccc1)c1ccco1	CRFBP-R2 block 96.5
CC(C)CC(NC(=O)/C(=C/c1ccco1)NC(=O)c1ccc(Br)o1)C(=O)O (stereo not drawn)	CRFBP-R2 block 58
O=C(Nc1ccccn1)C1CCN(S(=O)(=O)c2ccc3ccccc3c2)CC1	CRFBP-R2 block 58.6
Cc1ccn2c(-c3csc(NCc4ccccc4)n3)c(C)nc2c1	CendR NRP1 mod 25.4
Fc1ccc(-c2ccnc3nc(-n4cccc4)nn23)cc1	none
O=C(NCc1ccco1)c1cc([N+](=O)[O-])ccc1Cl	none
Cc1cc(C)n2c(SCC(=O)Nc3cccc(S(N)(=O)=O)c3)nnc2n1	CendR NRP1 mod 24
O=C(c1cccc(Cl)c1)N1CCN(c2ccnc3cc(Cl)ccc23)CC1	none (no result: CRFBP-R2 agonist, proKLK7 act, CendR NRP1 mod, CRFBP-R2 block)
CCOc1ccc(NC(=O)CCNS(=O)(=O)c2cccc3nonc23)cc1	CRFBP-R2 block 55
CCCC(=O)c1c[nH]c(C(=O)NCc2cccnc2)c1	none
CN[C@H]1C[C@H]2c3[nH]c4c(-c5ccc6c(c5)OCO6)cccc4c3CCN2C[C@H]1[C@H](C)O	none (no result: CRFBP-R2 agonist, CendR NRP1 mod, CRFBP-R2 block)
O=C(C1=NN(c2ccccc2)C2C(=O)N(c3ccccc3Cl)C(=O)C12)c1ccccc1 (stereo not drawn)	CRFBP-R2 agonist 135
COc1ccc(C(=O)NCC(=O)N2CCN(C(=O)c3ccco3)CC2)cc1OC	none
COCOc1ccc(C=O)cc1OCOC	CendR NRP1 mod 22
COc1ccc(NC(=O)CCCCC(=O)Nc2ccc(OC)cc2OC)c(OC)c1	CRFBP-R2 block 58.6
